ChEMBL document CHEMBL4261561, “Thiosemicarbazone-based selective proliferation inactivators inhibit gastric cancer cell growth, invasion, and migration” (Medchemcomm, 2017)

Key:
[1] = tested on: MGC-803; assay: Antiproliferative activity against human MGC803 cells after 72 hrs by MTT assay; assay type: functional, cell-based; conditions: MGC-803, 72 h
Method in brief: (§1)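 Exponentially growing cells were seeded at about 3×10^3 per well and left 24 h, then given fresh medium with a range of compound concentrations for 72 h. MTT solution (5 mg/mL) was added for another 4 h. Medium was removed, formazan was dissolved in DMSO, and absorbance was read at 570 nm. IC50 was derived statistically.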

[2] = tested on: SMMC-7721; assay: Antiproliferative activity against human SMMC7721 cells after 72 hrs by MTT assay; assay type: functional, cell-based; conditions: SMMC-7721, 72 h; method in brief: as §1
[3] = tested on: MCF7; assay: Antiproliferative activity against human MCF7 cells after 72 hrs by MTT assay; assay type: functional, cell-based; conditions: MCF7, 72 h; method in brief: as §1
[4] = tested on: GES1; assay: Cytotoxicity against human GES-1 cells after 72 hrs by MTT assay; assay type: cell-based; conditions: GES1, 72 h; method in brief: as §1

| SMILES | IC50 [1] | IC50 [2] | IC50 [3] | IC50 [4] |
| --- | --- | --- | --- | --- |
| C/C(=N\NC(=S)N1CCOCC1)c1ccccc1N | > 64 µM | > 64 µM | > 64 µM |  |
| NC(=S)N/N=C/c1ncccc1N [TRIAPINE] | 9.68 µM | 42.8 µM | 18.9 µM | 5.4 µM |
| Oc1ccccc1/C=N/NC(=S)N1CCOCC1 | 29.2 µM | 37.3 µM | > 64 µM |  |
| C/C(=N\NC(=S)N1CCOCC1)c1ccc(O)cc1 | > 64 µM | > 64 µM | > 64 µM |  |
| C/C(=N\NC(=S)N1CCOCC1)c1ccccc1 | 32.6 µM | > 64 µM | 44.6 µM |  |
